This is a sample that favours compounds with a hit; in the whole collection about 1.3% have one here.
HKDC1 inhibitor: HKDC1 (human) hexokinase inhibition; inhibition, % at 20 µM; recombinant HKDC1, G6PDH/diaphorase resazurin coupled fluorescence; 0.16% of 340,000 active; Q2TB90; AID 493160;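 active = inhibition above about 35% when tested at 20 µM, limit read from the data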;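 note: plate controls were DMSO wells with enzyme for no effect and DMSO wells lacking enzyme for full effect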
Target sequence (Q2TB90 whole entry, looked up): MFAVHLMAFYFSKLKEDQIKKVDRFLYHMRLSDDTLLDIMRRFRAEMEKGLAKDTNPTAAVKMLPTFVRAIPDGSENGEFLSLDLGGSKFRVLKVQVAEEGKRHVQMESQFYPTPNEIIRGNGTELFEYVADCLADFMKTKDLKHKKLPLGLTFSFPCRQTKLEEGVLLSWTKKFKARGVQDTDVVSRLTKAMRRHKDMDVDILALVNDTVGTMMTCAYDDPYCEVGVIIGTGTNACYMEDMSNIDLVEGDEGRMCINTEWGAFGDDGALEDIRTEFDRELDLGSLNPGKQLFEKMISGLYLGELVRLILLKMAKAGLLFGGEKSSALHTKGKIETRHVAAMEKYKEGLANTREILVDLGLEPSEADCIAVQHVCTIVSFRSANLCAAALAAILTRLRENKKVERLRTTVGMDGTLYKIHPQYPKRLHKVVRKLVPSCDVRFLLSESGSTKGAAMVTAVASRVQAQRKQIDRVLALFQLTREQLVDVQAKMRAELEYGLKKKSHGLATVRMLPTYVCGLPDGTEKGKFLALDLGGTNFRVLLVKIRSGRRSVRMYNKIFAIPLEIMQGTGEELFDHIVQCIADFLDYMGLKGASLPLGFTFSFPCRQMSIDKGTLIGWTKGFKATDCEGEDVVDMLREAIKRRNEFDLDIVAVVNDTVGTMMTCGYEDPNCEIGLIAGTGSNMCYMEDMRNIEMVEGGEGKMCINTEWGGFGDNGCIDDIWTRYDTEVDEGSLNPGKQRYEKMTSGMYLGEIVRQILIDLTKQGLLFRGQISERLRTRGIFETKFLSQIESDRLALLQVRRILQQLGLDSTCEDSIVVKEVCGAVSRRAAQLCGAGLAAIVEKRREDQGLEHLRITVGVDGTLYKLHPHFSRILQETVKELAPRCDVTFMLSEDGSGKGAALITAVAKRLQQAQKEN
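System: Recombinant HKDC1 hexokinase | Amount: HKDC1 at 5 µg/mL | Reagent: Glucose with 1 mM ATP | Doses: Single 20 µM dose | Incubation: Reaction time 90 min, room temperature, protected from light | Signal: Coupled resazurin fluorescence, excitation 525 nm, emission 613 nm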
PfG6PD inh: PfG6PD (Plasmodium falciparum) enzyme inhibition. 0.78% of 350,000 active. AID 504690. PfGluPho enzyme, NADPH resazurin-diaphorase fluorescence. inhibition, % at 20 µM;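 active = inhibition reaching at least a set limit at 20 µM in the primary screen, cut at about 59% in these data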;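 note: 0% = DMSO wells with substrate and 100% = DMSO wells lacking glucose-6-phosphate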
G6PDH CS: L. mesenteroides G6PDH inhibition counter-screen | Purified L. mesenteroides G6PDH, diaphorase/resazurin coupled fluorescence, 45 min | inhibition, % at 5 µM | 0.12% of 200,000 active; in the data active = inhibition above about 50%
Diaph act CS: activates diaphorase or chemically reduces, flagging diaphorase assay artifacts; Diaphorase/resazurin coupled assay, resorufin fluorescence, 16 min; stronger effect = higher value; 1 = vehicle wells, 0 = NADH-free wells; activation factor at 20 µM; 0.005% of 190,000 active;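 active = diaphorase activity raised at least twofold by the compound at 20 µM; inactive = activation factor below 2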
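Material: Clostridium kluyveri diaphorase, purified enzyme; Quantity: enzyme 0.07 U/mL final; Medium: HEPES pH 7.4 buffer with MgCl2 and Tween 20; Dosing: single compound dose of 20 µM, 1% DMSO final; Schedule: 16 min reaction at room temperature; Measured by: red resorufin fluorescence at 544/590 nm excitation/emission.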
Diaph inh CS: diaphorase inhibition or chemical oxidation counter-screen; 0.69% of 190,000 active; AID 1217; inhibition, % at 20 µM; diaphorase resazurin-to-resorufin fluorescence, NADH, 16 min; bacterial (C. kluyveri) enzyme, not human;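 active = primary screen inhibition at 20 µM above a set limit, cut at about 50% in these data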;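 note: plate controls were DMSO with full reaction for no effect and wells lacking NADH for full effect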
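System: Bacterial diaphorase enzyme (C. kluyveri) | Incubation: 16-min room-temperature incubation before reading | Benchmarks: No-NADH positive control and DMSO neutral control | Measured by: Resorufin fluorescence 544/590 nm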
TbHK1 inh: T. brucei hexokinase 1 inhibition; recombinant TbHK1, G6PDH-coupled NADH A340; inhibition, % at 10 µM; 0.11% of 220,000 active; AID 1430;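 active = inhibition of 50% or more in the single-dose primary screen; inactive = inhibition below 50%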
PfGluPho conf: confirmation of Plasmodium falciparum G6PD inhibitors. shares compounds with PfG6PD inh. recombinant PfGluPho, NADPH-diaphorase-resazurin fluorescence. inhibition, % at 20 µM. 34% of 2,400 active. AID 504753;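 active = inhibition of at least 50% at 20 µM in any single replicate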;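 note: 0% = DMSO with substrate and 100% = DMSO lacking glucose-6-phosphate substrate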
Diaph ctr 10uM: counter-screen for P. falciparum G6PD inhibitors: diaphorase inhibitors, oxidizers; 39% of 820 active; diaphorase-coupled resazurin reduction, fluorescence, NADPH 10 uM; inhibition, % at 20 µM; shares compounds with PfG6PD inh;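 active = average inhibition reaching 50% or more with the compound at 20 µM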;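 note: resorufin red fluorescence formed as diaphorase reduces resazurin using NADPH; 0% = DMSO with enzyme and 100% = DMSO without enzyme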
Diaphorase 30uM: counter-screen for P. falciparum G6PD inhibitors: diaphorase inhibitors, oxidizers. shares compounds with PfG6PD inh. Diaphorase/resazurin coupled assay, resorufin fluorescence, 30 uM NADPH. inhibition, % at 20 µM. 29% of 820 active;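 active = inhibition averaging 50% or more, tested at 20 µM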;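 note: 0% = DMSO with enzyme and 100% = DMSO wells lacking diaphorase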
* marks the source's active call; other numbers are inactive results; x = no result shown.

SMILES	HKDC1 inhibitor	PfG6PD inh	G6PDH CS	Diaph act CS	Diaph inh CS	TbHK1 inh	PfGluPho conf	others
COc1cc(C(=O)O/N=C2/C=C(C)C(=O)C=C2C)cc(OC)c1OC	4	61*	21	0.7	27	-6	57*	Diaph ctr 10uM=27;Diaphorase 30uM=8
CCOc1ccc(NC(=O)Cn2sc3nc(C)cc(C)c3c2=O)cc1	-2	104*	x	x	x	9	90*	Diaph ctr 10uM=-30;Diaphorase 30uM=-21
CC1=C/C(=N\OS(=O)(=O)c2ccccc2)C(C(C)C)=CC1=O	18	98*	40	0	101*	-8	96*	Diaph ctr 10uM=76*;Diaphorase 30uM=63*
CCc1nn(CCCC(=O)NCc2ccccc2C)c(=O)c2cc3occc3n12	1	-5	x	x	x	x	x
COc1cc(C(C)=O)ccc1OCC(=O)Nc1cc(C)on1	-4	-2	x	x	x	x	x
O=[N+]([O-])c1cccc(-c2nc3ccc([N+](=O)[O-])cc3[nH]2)c1	1	108*	4	1.1	-6	-10	72*	Diaph ctr 10uM=60*;Diaphorase 30uM=59*
CCCCNc1c(-c2cccc(-c3ccc(OC)cc3)c2)nc2ccc(C)cn12	1	54	x	x	x	x	x
CCC(COC)Oc1cc(NCc2ccccc2)c2ncn(C(C)C)c2c1 (stereo not given)	21	83*	x	x	x	x	40
CN(O)/C=c1/ccc2c(n1)C(=O)C=CC=2	11	68*	58*	0.3	69*	-24	58*	Diaph ctr 10uM=-18;Diaphorase 30uM=-12
CCCc1nc2ccccc2c(C(=O)N(CC)CC(=O)NCc2cccs2)c1CC	-3	6	x	x	x	x	x
O=S(=O)(Nc1c(O)ccc2ccccc12)c1cccc2ccccc12	29	84*	x	x	x	x	44
COc1cc(C(=S)N2CCCC2)cc(Cl)c1OCC(=O)Nc1ccc(C)cc1C	-9	64*	5	0.8	22	-5	-1
CNC(=O)C[C@@H]1C(=O)N(C2CCCCC2)CC1(C)C	x	4	x	x	x	x	x
Cc1cc(-n2c(C)cc(C(=O)COc3ccc4ccc(=O)oc4c3)c2C)no1	-2	89*	0	0.8	21	-14	39
O=C(O)C1CCCCC1C(=O)NCCc1ccccc1 (stereo not given)	-6	7	-4	1	4	2	x
O=C(CCC(=O)N1CCN(c2ccc(O)cc2)CC1)c1ccc(Br)cc1	x	x	x	x	x	-2	x
CCCc1cc(=O)n2nc(N3CCC(C(=O)NCc4ccco4)CC3)sc2n1	5	-18	x	x	x	x	x
CCCCCCCCSC1=CC(=O)C(OC)=C(OC)C1=O	x	125*	x	x	x	x	86*	Diaph ctr 10uM=67*;Diaphorase 30uM=39
COc1ccc(O)c(/C=N/n2c(-c3ccco3)csc2=Nc2cccnc2)c1	-8	16	-21	0.9	15	0	x
Cc1cccc(-n2c(SCC(=O)N3CCC(C(=O)O)CC3)nc3ccccc3c2=O)c1C	-5	-12	x	x	x	x	x
Cc1ccccc1-n1c(C)nnc1SCc1cc(=O)oc2ccc3ccccc3c12	7	2	-19	0.9	10	26	x
O=C(Cn1sc2ccccc2c1=O)Nc1ccc(Br)cc1	x	123*	x	x	x	x	91*	Diaph ctr 10uM=-8;Diaphorase 30uM=5
O=C1C=CC(=O)N1c1ccc2c(c1)C(NC(=O)C(F)(F)F)c1ccccc1-2 (stereo not given)	-6	98*	x	x	x	x	51*	Diaph ctr 10uM=-40;Diaphorase 30uM=-30
CCOC(=O)c1cnc2ccc(C(=O)OC)cc2c1NCCCN1CCOCC1	9	27	x	x	x	x	x
O=C(Nc1ncc([N+](=O)[O-])s1)c1cccc([N+](=O)[O-])c1	2	103*	x	x	x	-3	89*	Diaph ctr 10uM=77*;Diaphorase 30uM=69*
SMILES	HKDC1 inhibitor	PfG6PD inh	G6PDH CS	Diaph act CS	Diaph inh CS	TbHK1 inh	PfGluPho conf	others
COc1ccc(C(=O)Nc2nnc(C(F)(F)F)s2)cc1	0	118*	2	0.8	16	-2	96*	Diaph ctr 10uM=89*;Diaphorase 30uM=62*
O=C(N/N=C/c1cc(Cl)cc(Cl)c1O)c1ccncc1	-34	-20	x	x	x	-6	x
Cc1cc(Oc2ccc(=O)n(C)n2)nc(=S)[nH]1	x	x	8	0.6	38	0	x
CN(C(=O)c1cc2n(n1)C(C(F)(F)F)CC(c1ccco1)N2)c1ccccc1 (stereo not given)	-6	94*	5	0.9	7	4	66*	Diaph ctr 10uM=80*;Diaphorase 30uM=53*
Cc1cc2ncn(-c3ncccc3[N+](=O)[O-])c2cc1C	-1	76*	x	x	x	x	-21
O=C1CC(=O)N(Cc2ccco2)C(=O)N1	12	4	1	1	4	13	x
Cc1ccc(C)c2nc3sc(C(=O)N4CCOCC4)c(N)c3cc12	7	44	14	0.6	40	-6	x
CCNc1cc(S(=O)(=O)C(F)(F)F)ccc1N	9	72*	4	0.9	10	-10	42
COc1ccc(C(=O)Nc2nnc(S(=O)(=O)N3CCOCC3)s2)cc1	3	78*	x	x	x	x	51*	Diaph ctr 10uM=39;Diaphorase 30uM=32
Nc1cc(-c2ccncc2)c[nH]c1=O	14	64*	38	0.3	66*	-14	30
COc1cc(O)c(NC(C)=O)c2nonc12	4	64*	22	0.4	63*	-13	43
Cc1csc(NC(=O)c2cc3c(s2)CCCC3)n1	5	62*	12	0.9	9	-20	9
CCOC(=O)/C=C/C(=O)OCC(=O)Nc1ccc(Cl)cn1	7	1	8	0.9	8	-1	x
O=C(NCCc1ccc(F)cc1)c1ccc(Cl)c(S(=O)(=O)N2CCOCC2)c1	-4	15	x	x	x	x	x
COc1ccc2c(C)cc(Sc3nnnn3-c3ccccc3)nc2c1	2	60*	-8	0.9	14	-8	6
COc1c(O)c(O)c2oc(-c3ccccc3)cc(=O)c2c1OC	8	98*	21	0.5	49	-14	79*	Diaph ctr 10uM=67*;Diaphorase 30uM=30
C=CCn1c2ccccc2c(=O)c2cc(C#CC3(O)CCCCC3)ccc21	2	104*	x	x	x	x	55*	Diaph ctr 10uM=70*;Diaphorase 30uM=54*
CCc1ccc(C(=O)/C=C/c2cnn(C)c2C)s1	-3	59*	-2	0.9	7	-46	39

Bioassay records deposited in PubChem by several laboratories.
